pIC50: −log10 of the molar value.
Legend:
[1] = biological target: T1, Inhibitor of nuclear factor kappa-B kinase subunit beta (Homo sapiens) (UniProt O14920); assay: Inhibition of IKK-beta assessed as residual activity at 10 uM by Cherenkov counting relative to control in presence of 5 uM ATP
T1 sequence (whole entry): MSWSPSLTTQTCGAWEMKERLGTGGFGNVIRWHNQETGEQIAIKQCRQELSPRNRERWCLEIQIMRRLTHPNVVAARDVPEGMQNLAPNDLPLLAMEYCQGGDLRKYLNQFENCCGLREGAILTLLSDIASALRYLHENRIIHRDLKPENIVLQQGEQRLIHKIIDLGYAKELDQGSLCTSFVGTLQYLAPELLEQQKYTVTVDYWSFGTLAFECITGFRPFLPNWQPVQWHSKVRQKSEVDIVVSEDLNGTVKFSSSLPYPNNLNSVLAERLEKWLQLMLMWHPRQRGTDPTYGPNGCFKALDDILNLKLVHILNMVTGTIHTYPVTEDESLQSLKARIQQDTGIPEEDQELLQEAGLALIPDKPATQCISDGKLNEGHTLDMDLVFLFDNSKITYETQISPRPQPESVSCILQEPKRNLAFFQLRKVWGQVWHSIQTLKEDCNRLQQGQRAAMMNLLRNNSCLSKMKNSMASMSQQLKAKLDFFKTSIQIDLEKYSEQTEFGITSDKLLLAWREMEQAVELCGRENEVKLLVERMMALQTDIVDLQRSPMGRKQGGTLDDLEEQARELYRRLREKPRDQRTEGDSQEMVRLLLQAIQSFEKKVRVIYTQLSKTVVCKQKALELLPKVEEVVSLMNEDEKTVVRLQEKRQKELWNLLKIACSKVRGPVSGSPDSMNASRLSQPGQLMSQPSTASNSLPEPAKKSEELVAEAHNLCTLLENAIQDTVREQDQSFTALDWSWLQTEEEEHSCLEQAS
How it was run: (§1)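 Single-point profiling at 10 µM in a panel of 78 protein kinases. Kinase activity is expressed as a percentage relative to control assays without compound.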

[2] = biological target: T2, Inhibitor of nuclear factor kappa-B kinase subunit epsilon (Homo sapiens) (UniProt Q14164); assay: Inhibition of IKKepsilon assessed as residual activity at 10 uM by Cherenkov counting relative to control in presence of 50 uM ATP
T2 sequence (whole entry): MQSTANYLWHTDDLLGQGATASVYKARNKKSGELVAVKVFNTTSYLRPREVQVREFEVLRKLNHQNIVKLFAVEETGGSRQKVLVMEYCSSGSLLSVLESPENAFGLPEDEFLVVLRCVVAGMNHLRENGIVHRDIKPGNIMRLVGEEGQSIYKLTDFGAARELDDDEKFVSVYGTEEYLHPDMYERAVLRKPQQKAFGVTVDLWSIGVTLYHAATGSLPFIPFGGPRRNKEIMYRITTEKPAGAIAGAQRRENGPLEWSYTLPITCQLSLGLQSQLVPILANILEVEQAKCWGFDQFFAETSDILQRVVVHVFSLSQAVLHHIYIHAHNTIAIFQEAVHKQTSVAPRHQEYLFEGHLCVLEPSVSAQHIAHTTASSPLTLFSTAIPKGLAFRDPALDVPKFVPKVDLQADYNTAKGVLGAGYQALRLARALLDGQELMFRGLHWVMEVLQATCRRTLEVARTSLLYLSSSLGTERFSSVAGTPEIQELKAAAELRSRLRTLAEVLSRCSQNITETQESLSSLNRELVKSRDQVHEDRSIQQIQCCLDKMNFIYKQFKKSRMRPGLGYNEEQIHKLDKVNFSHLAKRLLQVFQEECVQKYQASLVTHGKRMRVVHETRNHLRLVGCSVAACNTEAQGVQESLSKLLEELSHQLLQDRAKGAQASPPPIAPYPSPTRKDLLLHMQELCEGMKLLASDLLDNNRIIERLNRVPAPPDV

[3] = biological target: Fibroblast growth factor receptor 1 (Homo sapiens) (UniProt P11362); assay: Inhibition of FGFR1 assessed as residual activity at 10 uM by Cherenkov counting relative to control in presence of 20 uM ATP; how it was run: as §1
[4] = biological target: Ephrin type-B receptor 3 (Homo sapiens) (UniProt P54753); assay: Inhibition of EPHB3 assessed as residual activity at 0.1 uM by Cherenkov counting relative to control
How it was run: (§2)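 Single-concentration screen at 0.1 µM across a panel of 76 protein kinases. Each kinase was run at an ATP concentration approximating its ATP Km. Results are % mean residual activity versus control assays without compound (n = 3 ± SD).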

[5] = Inhibition of PKA assessed as residual activity at 0.1 uM by Cherenkov counting relative to control in presence of 20 uM ATP
How it was run: (§3)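 Single-concentration selectivity screen at 0.1 μM against a panel of 76 protein kinases. Each kinase was run at an ATP level approximating its Km for ATP. Output is mean residual activity as % of the control assay without compound, n = 3 ± SD.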

[6] = biological target: SRSF protein kinase 1 (Homo sapiens) (UniProt Q96SB4); assay: Inhibition of SRPK1 assessed as residual activity at 0.1 uM by Cherenkov counting relative to control in presence of 50 uM ATP
How it was run: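 Single-concentration screen at 0.1 μM in a 76-kinase panel. ATP for each kinase was set near its Km for ATP. Residual activity is given as a percentage of control assays without compound, mean of n = 3 ± SD.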

[7] = biological target: Dual specificity mitogen-activated protein kinase kinase 1 (Homo sapiens) (UniProt Q02750); assay: Inhibition of MKK1 at 0.1 uM by Cherenkov counting in presence of 5 uM ATP; how it was run: as §3
[8] = biological target: Calcium/calmodulin-dependent protein kinase kinase 2 (Homo sapiens) (UniProt Q96RR4); assay: Inhibition of CAMKKbeta assessed as residual activity at 0.1 uM by Cherenkov counting relative to control; how it was run: as §2
[9] = biological target: Mitogen-activated protein kinase 15 (Homo sapiens) (UniProt Q8TD08); assay: Inhibition of ERK8 assessed as residual activity at 0.1 uM by Cherenkov counting relative to control in presence of 5 uM ATP; how it was run: as §2
[10] = biological target: Casein kinase I isoform delta (Homo sapiens, UniProt P48730); assay: Inhibition of recombinant CK1delta kinase domain by Cherenkov counting
[11] = Inhibition of AMPK assessed as residual activity at 0.1 uM by Cherenkov counting relative to control in presence of 50 uM ATP; how it was run: as §2

Chain of Fibroblast growth factor receptor 1 (Homo sapiens) (P11362 22-822 limits assumed): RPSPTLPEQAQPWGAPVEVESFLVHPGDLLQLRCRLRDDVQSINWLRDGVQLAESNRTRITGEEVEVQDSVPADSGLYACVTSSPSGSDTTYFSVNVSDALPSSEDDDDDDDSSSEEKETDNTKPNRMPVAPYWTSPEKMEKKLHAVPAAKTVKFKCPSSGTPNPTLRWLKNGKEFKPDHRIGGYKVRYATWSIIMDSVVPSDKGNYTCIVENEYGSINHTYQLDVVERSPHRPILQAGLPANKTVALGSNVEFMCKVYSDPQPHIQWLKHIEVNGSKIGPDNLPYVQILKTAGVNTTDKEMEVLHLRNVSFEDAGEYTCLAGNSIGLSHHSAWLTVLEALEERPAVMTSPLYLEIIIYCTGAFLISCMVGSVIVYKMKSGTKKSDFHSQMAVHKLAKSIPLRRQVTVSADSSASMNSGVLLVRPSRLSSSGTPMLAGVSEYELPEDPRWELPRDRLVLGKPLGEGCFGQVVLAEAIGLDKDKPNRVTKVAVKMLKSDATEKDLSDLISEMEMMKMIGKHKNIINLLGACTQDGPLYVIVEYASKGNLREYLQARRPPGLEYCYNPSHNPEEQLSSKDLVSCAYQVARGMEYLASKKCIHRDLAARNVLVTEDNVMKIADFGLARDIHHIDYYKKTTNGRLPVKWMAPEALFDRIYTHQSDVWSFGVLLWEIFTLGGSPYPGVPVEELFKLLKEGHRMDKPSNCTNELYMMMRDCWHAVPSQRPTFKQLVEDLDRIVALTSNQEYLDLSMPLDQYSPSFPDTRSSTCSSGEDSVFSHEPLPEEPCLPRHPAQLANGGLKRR
Chain of Calcium/calmodulin-dependent protein kinase kinase 2 (Homo sapiens) (Q96RR4 2-588 limits assumed): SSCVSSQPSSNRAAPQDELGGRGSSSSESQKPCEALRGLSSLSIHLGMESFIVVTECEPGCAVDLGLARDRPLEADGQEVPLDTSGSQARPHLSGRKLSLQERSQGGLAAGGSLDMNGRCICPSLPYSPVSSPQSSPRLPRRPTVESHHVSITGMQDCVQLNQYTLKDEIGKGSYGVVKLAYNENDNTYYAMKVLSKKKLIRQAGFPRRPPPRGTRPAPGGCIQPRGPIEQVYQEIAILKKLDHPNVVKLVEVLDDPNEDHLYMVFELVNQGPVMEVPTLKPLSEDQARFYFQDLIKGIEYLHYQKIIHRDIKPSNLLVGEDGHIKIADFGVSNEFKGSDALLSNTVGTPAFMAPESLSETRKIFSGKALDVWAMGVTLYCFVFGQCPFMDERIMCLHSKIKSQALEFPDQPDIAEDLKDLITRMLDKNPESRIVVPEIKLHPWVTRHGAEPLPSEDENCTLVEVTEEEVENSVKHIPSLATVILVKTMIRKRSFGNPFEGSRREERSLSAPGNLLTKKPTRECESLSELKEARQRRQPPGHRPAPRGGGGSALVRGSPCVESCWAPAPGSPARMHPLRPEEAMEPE
Chain of Casein kinase I isoform delta (P48730 whole entry, the tested form may be a part, canonical isoform): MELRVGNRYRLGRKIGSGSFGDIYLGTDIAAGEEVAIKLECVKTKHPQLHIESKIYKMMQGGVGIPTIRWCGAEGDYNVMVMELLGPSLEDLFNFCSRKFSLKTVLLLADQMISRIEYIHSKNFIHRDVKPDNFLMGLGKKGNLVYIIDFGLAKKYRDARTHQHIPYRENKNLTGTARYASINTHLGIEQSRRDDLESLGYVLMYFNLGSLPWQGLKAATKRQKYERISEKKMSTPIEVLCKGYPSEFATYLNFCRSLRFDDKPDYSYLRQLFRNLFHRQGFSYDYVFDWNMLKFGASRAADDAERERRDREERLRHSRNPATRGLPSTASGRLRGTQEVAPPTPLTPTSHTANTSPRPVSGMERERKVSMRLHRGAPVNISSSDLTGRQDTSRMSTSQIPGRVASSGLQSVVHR
Chain of Mitogen-activated protein kinase 15 (Homo sapiens) (Q8TD08 whole entry, the tested form may be a part, canonical isoform): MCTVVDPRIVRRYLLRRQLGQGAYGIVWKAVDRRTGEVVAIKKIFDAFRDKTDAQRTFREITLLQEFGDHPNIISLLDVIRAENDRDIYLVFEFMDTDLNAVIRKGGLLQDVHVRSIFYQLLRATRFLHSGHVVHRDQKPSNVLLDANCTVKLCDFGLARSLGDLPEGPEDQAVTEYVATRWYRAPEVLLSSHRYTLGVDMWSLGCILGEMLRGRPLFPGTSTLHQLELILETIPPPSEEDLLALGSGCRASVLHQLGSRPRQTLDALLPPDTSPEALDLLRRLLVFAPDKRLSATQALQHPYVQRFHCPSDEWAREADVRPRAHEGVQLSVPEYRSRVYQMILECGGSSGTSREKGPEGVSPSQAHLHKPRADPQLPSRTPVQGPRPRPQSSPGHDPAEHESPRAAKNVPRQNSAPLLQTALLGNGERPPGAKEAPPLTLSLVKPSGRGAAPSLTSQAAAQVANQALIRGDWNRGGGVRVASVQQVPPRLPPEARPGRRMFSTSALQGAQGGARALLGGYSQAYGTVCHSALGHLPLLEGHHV
Chain of SRSF protein kinase 1 (Homo sapiens) (Q96SB4 whole entry): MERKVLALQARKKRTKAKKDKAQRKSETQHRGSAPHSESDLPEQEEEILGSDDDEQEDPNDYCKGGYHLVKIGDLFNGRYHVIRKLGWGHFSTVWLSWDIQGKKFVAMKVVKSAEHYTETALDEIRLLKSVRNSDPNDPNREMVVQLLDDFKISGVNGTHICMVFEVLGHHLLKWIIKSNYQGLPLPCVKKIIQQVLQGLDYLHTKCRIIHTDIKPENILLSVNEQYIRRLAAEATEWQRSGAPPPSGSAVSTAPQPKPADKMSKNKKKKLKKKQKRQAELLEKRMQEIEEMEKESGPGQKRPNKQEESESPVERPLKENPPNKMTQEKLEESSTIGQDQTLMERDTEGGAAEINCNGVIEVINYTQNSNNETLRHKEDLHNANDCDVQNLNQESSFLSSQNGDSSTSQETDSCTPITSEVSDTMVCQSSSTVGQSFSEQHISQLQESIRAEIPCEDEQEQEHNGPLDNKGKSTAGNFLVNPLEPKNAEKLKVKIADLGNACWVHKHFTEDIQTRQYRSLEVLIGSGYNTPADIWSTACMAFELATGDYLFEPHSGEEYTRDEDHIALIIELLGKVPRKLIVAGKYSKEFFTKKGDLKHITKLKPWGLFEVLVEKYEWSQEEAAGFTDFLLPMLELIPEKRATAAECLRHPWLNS
Chain of Ephrin type-B receptor 3 (Homo sapiens) (P54753 whole entry): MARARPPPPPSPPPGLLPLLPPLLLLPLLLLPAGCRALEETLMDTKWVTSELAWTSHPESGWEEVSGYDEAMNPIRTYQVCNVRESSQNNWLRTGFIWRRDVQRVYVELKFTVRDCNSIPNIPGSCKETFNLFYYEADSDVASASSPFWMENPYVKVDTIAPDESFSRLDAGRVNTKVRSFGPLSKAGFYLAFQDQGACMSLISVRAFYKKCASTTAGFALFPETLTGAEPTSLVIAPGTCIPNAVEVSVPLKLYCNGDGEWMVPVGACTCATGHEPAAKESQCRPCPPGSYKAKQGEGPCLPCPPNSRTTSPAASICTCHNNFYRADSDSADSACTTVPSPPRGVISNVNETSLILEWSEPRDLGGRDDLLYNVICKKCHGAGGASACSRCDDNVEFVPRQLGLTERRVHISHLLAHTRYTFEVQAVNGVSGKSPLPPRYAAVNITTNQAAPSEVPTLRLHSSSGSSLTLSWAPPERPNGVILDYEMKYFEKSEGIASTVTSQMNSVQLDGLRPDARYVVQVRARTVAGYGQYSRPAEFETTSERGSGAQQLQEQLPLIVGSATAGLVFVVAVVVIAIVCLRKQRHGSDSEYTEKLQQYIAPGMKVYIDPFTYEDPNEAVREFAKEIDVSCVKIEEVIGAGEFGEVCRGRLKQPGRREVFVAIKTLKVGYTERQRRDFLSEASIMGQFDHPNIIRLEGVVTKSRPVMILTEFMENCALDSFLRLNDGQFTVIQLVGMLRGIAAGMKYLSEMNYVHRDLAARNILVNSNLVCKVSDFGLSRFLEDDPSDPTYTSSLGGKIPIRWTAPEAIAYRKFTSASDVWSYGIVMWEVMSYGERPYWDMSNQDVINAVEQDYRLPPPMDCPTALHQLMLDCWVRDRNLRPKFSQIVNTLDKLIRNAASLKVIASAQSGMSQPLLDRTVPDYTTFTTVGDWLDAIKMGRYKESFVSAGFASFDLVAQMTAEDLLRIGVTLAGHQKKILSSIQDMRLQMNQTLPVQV
Chain of Dual specificity mitogen-activated protein kinase kinase 1 (Homo sapiens) (Q02750 whole entry): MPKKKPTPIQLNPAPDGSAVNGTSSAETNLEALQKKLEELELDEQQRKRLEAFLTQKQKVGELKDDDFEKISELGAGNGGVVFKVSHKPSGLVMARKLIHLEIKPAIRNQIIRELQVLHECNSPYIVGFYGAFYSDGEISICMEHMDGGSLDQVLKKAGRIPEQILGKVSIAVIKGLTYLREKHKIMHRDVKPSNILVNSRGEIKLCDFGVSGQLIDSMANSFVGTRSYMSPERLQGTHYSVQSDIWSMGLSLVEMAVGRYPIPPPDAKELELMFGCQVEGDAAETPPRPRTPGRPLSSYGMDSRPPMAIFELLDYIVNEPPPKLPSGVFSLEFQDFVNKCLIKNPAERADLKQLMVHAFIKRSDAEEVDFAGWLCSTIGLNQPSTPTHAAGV

| Activity [1] [%] | Activity [2] [%] | Activity [3] [%] | Activity [4] [%] | Activity [5] [%] | Activity [6] [%] | inhibition [7] [%] | Activity [8] [%] | pIC50 [10] | Activity [11] [%] | SMILES | Activity [9] [%] |
| --- | --- | --- | --- | --- | --- | --- | --- | --- | --- | --- | --- |
| 103 | 81 | 81 |  |  |  |  |  |  |  | CC(C)c1onc(-c2ccc(F)cc2)c1-c1ccncc1 |  |
| 103 | 71 | 95 |  |  |  |  |  |  |  | CC(C)c1noc(-c2ccc(F)cc2)c1-c1ccncc1 |  |
|  |  |  | 94 | 84 | 91 | 73 | 88 | 8.40 | 92 | COc1ccc(/C=C/C(=O)Nc2cc(-c3[nH]c(SC)nc3-c3ccc(F)cc3)ccn2)c(OC)c1 | 83 |
|  |  |  | 95 | 92 | 97 | 82 | 92 | 8.30 | 99 | COc1ccc(/C=C/C(=O)Nc2cc(-c3[nH]c([S+](C)[O-])nc3-c3ccc(F)cc3)ccn2)c(OC)c1 (configuration not stated) | 88 |

Reference: ChEMBL document CHEMBL1155278, “3,4-Diaryl-isoxazoles and -imidazoles as potent dual inhibitors of p38alpha mitogen activated protein kinase and casein kinase 1delta” (J Med Chem, 2009)
